Some results are limits rather than exact numbers.

Data set [1] has as its system Enterovirus A71. The data set is described as follows: Antiviral activity against Enterovirus A71 Laos2011 HFMD18T infected in human RD cells assessed as reduction in viral replication incubated for 72 hrs by RT-qPCR analysis. Format: functional, organism-based. As to conditions: Enterovirus A.
The next data set deals with Human echovirus 30. Nature of the data set: Antiviral activity against Echovirus 30 strain UVE/E-30/2013/FR/4-MRS2013 infected in human MRC5 cells assessed as […]. Conditions: Enterovirus B, UVE/E-30/2013/FR/4-MRS2013, MRC5. The data set is classed as functional, organism-based, Echovirus E30. In short, it runs like this:
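MRC-5 cells seeded the day before infection in assay medium with 2.5 % FBS. After 24 h, compounds added as eight ½ dilutions, then virus added. On day 3 post-infection, supernatant harvested and viral RNA quantified by RT-qPCR (pan-enterovirus probe/primers, synthetic RNA standard curve). Inhibition calculated relative to four virus control wells per plate. EC50 obtained by nonlinear regression (log(inhibitor) vs response, variable slope, three parameters); two independent experiments.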

Data set [2] is described as follows: Cytotoxicity against human MRC5 cells. The data set is classed as toxicity, cell-based. In short, it runs like this:
(§1)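 CC50 was measured in parallel on compound-treated uninfected cells, run alongside the antiviral assay. Cells were seeded one day ahead in assay medium with 2.5 % FBS (RD at 50000 cells/well) and held at 37 °C, 5 % CO2; MRC-5 were grown in BME with 10 % FBS. Compounds were added as eight ½ dilutions. CC50 came from nonlinear regression (log(inhibitor) vs response, variable slope, three parameters); median ± std of two independent experiments.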

Another data set relates to Coxsackievirus. The data set is described as follows: Antiviral activity against Coxsackievirus A24 UVE/CV-A24/2010/LA/HFMK14 infected in human MRC5 cells assessed as […]. Conditions: UVE/CV-A24/2010/LA/HFMK14, MRC5. Format: functional, organism-based.
The nature of data set [3]: Selectivity index, ratio of CC50 for cytotoxicity against human MRC5 cells to EC50 for antiviral activity against Enterovirus A71 infected in human MRC5 cells. Format: toxicity, cell-based. As to conditions: read-out: Selectivity Index.
Data set [4] is described as follows: Selectivity index, ratio of CC50 for cytotoxicity against human MRC5 cells to EC50 for antiviral activity against Coxsackievirus A24 UVE/CV-A24/2010/LA/HFMK14 infected in human MRC5 cells. The data set is classed as toxicity, cell-based. Conditions: read-out: Selectivity Index. The essentials:
(§2)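 In MRC-5 cells, SI = CC50/EC50. EC50 comes from the 3-day RT-qPCR viral RNA inhibition assay with eight ½ dilutions. CC50 was measured in parallel on compound-treated uninfected MRC-5 cells. Both values derived by nonlinear regression (three-parameter, variable slope); two independent experiments.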

The nature of data set [5]: Selectivity index, ratio of CC50 for cytotoxicity against human RD cells to EC50 for antiviral activity against Enterovirus A71 infected in human RD cells.
Data set [6] relates to Enterovirus A71. The data set is described as follows: Antiviral activity against Enterovirus A71 Laos2011 HFMD18T infected in human RD cells assessed as inhibition of viral RNA copies measured per ml of supernatant at 10 uM treated at time of infection measured after 72 hrs. The data set is classed as functional. As to conditions: Enterovirus A.
The nature of data set [7]: Selectivity index, ratio of CC50 for cytotoxicity against human MRC5 cells to EC50 for antiviral activity against Echovirus 30 strain UVE/E-30/2013/FR/4-MRS2013 infected in human MRC5 cells. As to conditions: read-out: Selectivity Index. The data set is classed as toxicity, cell-based. In short, it runs like this:
as §2

A short description of data set [8]: Cytotoxicity against Chinese hamster CHO cells.
Data set [9] has as its system Enterovirus A71. Nature of the data set: Antiviral activity against Enterovirus A71 Laos2011 HFMD18T infected in human RD cells assessed as RNA copies measured per ml of supernatant at 10 uM treated at time of infection measured after 72 hrs. The data set is classed as functional.
The test system of data set [10] is Enterovirus A71. The data set is described as follows: Antiviral activity against Enterovirus A71 Laos2011 HFMD18T infected in human RD cells assessed as RNA copies measured per ml of supernatant at 10 uM treated 1 hr post infection measured after 72 hrs.
Data set [11] has as its system Enterovirus A71. Nature of the data set: Antiviral activity against Enterovirus A71 Laos2011 HFMD18T infected in human RD cells assessed as inhibition of viral RNA copies measured per ml of supernatant at 10 uM measured after 72 hrs. As to conditions: Enterovirus A.
Data set [12] can be described thus: Cytotoxicity against human RD cells. Format: toxicity, cell-based. In short, it runs like this: as §1
Data set [13] has as its system Enterovirus A71. The data set is described as follows: Antiviral activity against Enterovirus A71 Laos2011 HFMD18T infected in human RD cells assessed as inhibition of viral RNA measured per ml of supernatant at 10 uM pretreated 1 hr before infection measured after 72 hrs. The data set is classed as functional. Conditions: Enterovirus A.
The subject of data set [14] is Enterovirus A71. Nature of the data set: Antiviral activity against Enterovirus A71 Laos2011 HFMD18T infected in human RD cells assessed as RNA copies measured per ml of supernatant at 10 uM pretreated 1 hr before infection measured after 72 hrs relative to control. The data set is classed as functional.
The test system of data set [15] is Enterovirus A71. Nature of the data set: Antiviral activity against Enterovirus A71 Laos2011 HFMD18T infected in human MRC5 cells assessed as reduction in viral replication incubated for 72 hrs by RT-qPCR analysis. The data set is classed as functional, organism-based. As to conditions: Enterovirus A, MRC5, 72 h.
In data set [16] the test system is Enterovirus A71. Nature of the data set: Antiviral activity against Enterovirus A71 Laos2011 HFMD18T infected in human RD cells assessed as RNA copies measured per ml of supernatant at 10 uM treated 4 hr post infection measured after 72 hrs. Format: functional.
The test system of data set [17] is Enterovirus A71. Nature of the data set: Antiviral activity against Enterovirus A71 Laos2011 HFMD18T infected in human RD cells assessed as inhibition of viral RNA copies measured per ml of supernatant at 10 uM treated 4 hr post infection measured after 72 hrs. The data set is classed as functional. As to conditions: Enterovirus A.

As for `c1ccc2oc(-c3ccc(SCc4ccc(-n5cncn5)cc4)cc3)cc2c1`, the EC50 in the data set on Enterovirus A71 [1] is greater than 40 µM.

Regarding `OCc1ccc(-c2ccc(SCc3ccc(-n4cncn4)cc3)nc2)cc1`, the EC50 with Human echovirus 30 was greater than 40 µM; in the data set with Coxsackievirus, 23.2 µM. Further, the CC50 in data set [2] was greater than 40 µM. Moreover, the values for the selectivity ratio in data set [3] and in data set [4] were greater than 181 and greater than 1.7, respectively.

Turning to `CN(C)c1cccc(-c2ccc(CSc3ccc(-c4ccc5ccccc5c4)cn3)cc2)c1`, the EC50 with Enterovirus A71 [1] was greater than 40 µM.

On to `CN1CCN(c2ncc(-c3ccc(CSc4ccc(-c5ccc(CO)cc5)cn4)cc3)cn2)CC1`, for which, in the data set with Enterovirus A71 [1], the concentration for a half-maximal effect (EC50) was greater than 40 µM.

As for `c1ccc2cc(-c3ccc(SCc4ccc(-n5cncn5)cc4)nc3)ccc2c1`, the selectivity ratio was 15.4 in data set [5], greater than 100 in data set [7], greater than 12 in [3] and greater than 40 in [4]. Besides, the half-maximal effective concentration (EC50) in the data set on Human echovirus 30 stood at 0.4 µM; in the data set on Coxsackievirus, 0.99 µM; with Enterovirus A71 [1], 1.86 µM; in the data set with Enterovirus A71 [15] it was 3.25 µM. The inhibition at 10 µM in the data set with Enterovirus A71 [6] was greater than 90%; in the data set on Enterovirus A71 [11], greater than 90%; with Enterovirus A71 [13] it was greater than 90%; in the data set on Enterovirus A71 [17], less than 90%. The figures for the CC50 in data set [2], in [8] and in [12] were greater than 40 µM, 43.2 µM and 23.5 µM, respectively. Moreover, the Activity came to 1.25 log10/ml in the data set with Enterovirus A71 [9], 1.14 log10/ml with Enterovirus A71 [10], 1.5 log10/ml in the data set on Enterovirus A71 [14] and 0.7 log10/ml in the data set with Enterovirus A71 [16].

With `c1ccc2cc(-c3ccc(SCc4ccc(-n5cncn5)cc4)cc3)ccc2c1`, the EC50 with Enterovirus A71 [1] was greater than 40 µM.

In the case of `c1ncn(-c2ccc(CSc3ccc(-c4ccc5[nH]ccc5c4)cc3)cc2)n1`, in the data set with Enterovirus A71 [1], the 50% effective concentration (EC50) was greater than 40 µM.

Consider `CCOc1noc2cc(OCCC3CCN(c4ccc(C)nn4)CC3)ccc12` [VAPENDAVIR], for which the results for the cytotoxic concentration (CC50) in [2] and in data set [12] were greater than 20 µM and greater than 63 µM, respectively.

Consider `c1ccc(Cn2cc(-c3ccc(CSc4ccc(-c5ccc6ccccc6c5)cn4)cc3)cn2)cc1`, for which the half-maximal effective concentration (EC50) in the data set with Enterovirus A71 [1] worked out at 22.3 µM.

As to `c1ccc2c(-c3ccc(SCc4ccc(-n5cncn5)cc4)nc3)cccc2c1`, the EC50 in the data set on Enterovirus A71 [1] is greater than 40 µM.

Take `c1ccc2cc(-c3ccc(SCc4ccc(-n5cncn5)cc4)nc3)ncc2c1`: the selectivity ratio in [5] was greater than 1.8. Also, the values for the EC50 in the data set on Enterovirus A71 [1] and in the data set on Enterovirus A71 [15] were 22.1 µM and greater than 20 µM, respectively. In [12], the cytotoxic concentration (CC50) was greater than 40 µM.

Take `COc1ncc(-c2ccc(CSc3ccc(-c4ccc(CO)cc4)cn3)cc2)cn1`: in the data set on Enterovirus A71 [1], the concentration giving a half-maximal response (EC50) was greater than 40 µM.

With `Nc1ncc(-c2ccc(CSc3ccc(-c4ccc(CO)cc4)cn3)cc2)cn1`, the selectivity ratio in [5] was 1.81; in data set [3] it was greater than 54. Further, the CC50 in data set [2] is greater than 20 µM; in [8] it was 36.9 µM; in data set [12], 44.7 µM. Further, the values for the EC50 with Enterovirus A71 [1] and in the data set on Enterovirus A71 [15] were 24.7 µM and less than 0.37 µM, respectively.

For `Cn1cc(-c2ccc(SCc3ccc(-n4cncn4)cc3)nc2)cn1`, the concentration for a half-maximal effect (EC50) was 4.38 µM in the data set with Enterovirus A71 [1] and 0.57 µM in the data set with Enterovirus A71 [15].

Turning to `CN(C)c1ncc(-c2ccc(CSc3ccc(-c4ccc(CO)cc4)cn3)cc2)cn1`, the EC50 in the data set on Enterovirus A71 [1] is greater than 40 µM.

Take `OCc1cccc(-c2ccc(SCc3ccc(-n4cncn4)cc3)nc2)c1`: the selectivity ratio was greater than 14 in data set [5] and greater than 1.8 in data set [3]. Further, the CC50 in data set [2] and in [12] was greater than 40 µM throughout. Further, the EC50 with Enterovirus A71 [1] is 2.78 µM; in the data set with Enterovirus A71 [15], 22 µM.

`Cn1cc(-c2ccc(CSc3ccc(-c4ccc5ccccc5c4)cn3)cc2)cn1`: the selectivity ratio in [5] was greater than 3.3; in data set [3], greater than 1.8. Moreover, the CC50 in data set [2] and in [12] was greater than 40 µM in each case. The 50% effective concentration (EC50) in the data set with Enterovirus A71 [1] came to 12 µM; with Enterovirus A71 [15], 22.4 µM.

As to `c1ccc2cc(-c3ccc(SCc4ccc(-n5cncn5)cc4)cc3)ncc2c1`, the selectivity ratio was 6.62 in data set [5], greater than 100 in data set [7], greater than 25 in data set [3] and greater than 32 in data set [4]. The concentration for a half-maximal effect (EC50) in the data set on Human echovirus 30 was found to be 0.41 µM; with Coxsackievirus it was 1.22 µM; in the data set on Enterovirus A71 [1], 4.3 µM; in the data set on Enterovirus A71 [15], 1.15 µM. Besides, the cytotoxic concentration (CC50) was greater than 40 µM in data set [2], 31.3 µM in data set [8] and 30.5 µM in data set [12].

Take `CCNc1ncc(-c2ccc(CSc3ccc(-c4ccc(CO)cc4)cn3)cc2)cn1`: the EC50 in the data set with Enterovirus A71 [1] is greater than 40 µM.

`OCc1ccc(-c2ccc(SCc3ccc(-c4cnc(N5CCOCC5)nc4)cc3)nc2)cc1`: the half-maximal effective concentration (EC50) in the data set with Enterovirus A71 [1] was greater than 40 µM.

Turning to `O=C1NC(SCc2ccc(-n3cncn3)cc2)=N/C1=C\c1c[nH]c2ccccc12`, the selectivity ratio in data set [5] is 20.7. Also, the cytotoxic concentration (CC50) was found to be 33.6 µM in data set [8] and 96.3 µM in [12]. Moreover, the results for the EC50 in the data set with Enterovirus A71 [1] and in the data set on Enterovirus A71 [15] were 4.65 µM and greater than 40 µM, respectively.

In the case of `CN(C)c1ccc(-c2ccc(CSc3ccc(-c4ccc5ccccc5c4)cn3)cc2)cc1`, in the data set with Enterovirus A71 [1], the EC50 is greater than 40 µM.

`c1ncn(-c2ccc(CSc3ccc(-c4ccc5cn[nH]c5c4)cc3)cc2)n1`: in the data set with Enterovirus A71 [1], the EC50 is greater than 40 µM.

For `Cc1noc(C)c1-c1ccc(CSc2ccc(-c3ccc4ccccc4c3)cn2)cc1`, in data set [5], the selectivity ratio is greater than 1.8. In addition, the EC50 in the data set on Enterovirus A71 [1] was 22.3 µM; in the data set with Enterovirus A71 [15], greater than 40 µM. Moreover, the CC50 in [12] is greater than 40 µM.

The values are drawn from ChEMBL document CHEMBL6109076, “Design and synthesis of novel thioether analogs as promising antiviral agents: In vitro activity against enteroviruses of interest” (Eur J Med Chem, 2025).
